From ChEMBL document CHEMBL1765036, “Small-molecule ligands of methyl-lysine binding proteins” (J Med Chem, 2011) come the findings set out here.

The term IC50 denotes the point on the concentration scale where inhibition reaches its midpoint.

Structures are written as SMILES.

For assay [1], the target named is T1, Chromobox protein homolog 7 (Homo sapiens, UniProt O95931).
T1 sequence (O95931 whole entry): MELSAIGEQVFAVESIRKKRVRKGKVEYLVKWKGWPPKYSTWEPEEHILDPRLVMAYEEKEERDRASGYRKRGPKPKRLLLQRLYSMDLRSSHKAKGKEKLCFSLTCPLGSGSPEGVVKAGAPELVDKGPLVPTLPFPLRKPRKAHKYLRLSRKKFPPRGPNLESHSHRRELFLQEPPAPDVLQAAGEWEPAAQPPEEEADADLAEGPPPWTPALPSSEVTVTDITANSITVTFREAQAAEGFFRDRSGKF
Nature of the assay: Binding affinity to CBX7 by chemiluminescent assay. An outline of the steps:
(§1)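 AlphaScreen bead-based chemiluminescent proximity assay measuring antagonism of methylated histone peptide binding to the MBT/methyl-lysine reader domain. The peptide is H3K9Me1, the same one used as FAM-labelled probe (H3 residues 1-15, monomethyl K9) in the FP assay. A separate counterscreen was run for compound interference with the assay signal.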

The target of assay [2] is T2, Lethal(3)malignant brain tumor-like protein 3 (Homo sapiens, UniProt Q96JM7).
T2 sequence (Q96JM7 whole entry): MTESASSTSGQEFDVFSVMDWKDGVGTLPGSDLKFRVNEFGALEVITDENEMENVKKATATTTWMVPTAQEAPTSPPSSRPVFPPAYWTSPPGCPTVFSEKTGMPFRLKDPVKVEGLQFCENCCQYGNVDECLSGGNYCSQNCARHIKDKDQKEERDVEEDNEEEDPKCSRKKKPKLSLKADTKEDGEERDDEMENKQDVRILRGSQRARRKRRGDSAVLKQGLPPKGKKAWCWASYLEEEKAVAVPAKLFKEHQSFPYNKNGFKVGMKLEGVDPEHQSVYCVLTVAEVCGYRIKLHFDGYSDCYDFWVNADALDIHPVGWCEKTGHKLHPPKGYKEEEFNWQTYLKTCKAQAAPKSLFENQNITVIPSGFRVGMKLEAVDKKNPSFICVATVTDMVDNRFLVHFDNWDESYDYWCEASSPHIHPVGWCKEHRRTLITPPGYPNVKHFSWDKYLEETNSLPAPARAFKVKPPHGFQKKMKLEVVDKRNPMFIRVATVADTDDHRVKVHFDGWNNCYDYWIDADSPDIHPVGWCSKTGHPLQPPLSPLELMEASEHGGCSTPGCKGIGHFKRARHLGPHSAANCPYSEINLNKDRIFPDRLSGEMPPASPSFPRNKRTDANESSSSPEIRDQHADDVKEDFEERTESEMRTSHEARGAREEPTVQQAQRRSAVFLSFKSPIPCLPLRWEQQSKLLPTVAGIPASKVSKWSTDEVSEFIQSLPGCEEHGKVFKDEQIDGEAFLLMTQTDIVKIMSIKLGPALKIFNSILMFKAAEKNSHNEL
Nature of the assay: Binding affinity to L3MBTL3 by chemiluminescent assay. An outline of the steps: as §1

Assay [3] deals with T3, Scm-like with four MBT domains protein 1 (Homo sapiens, UniProt Q9UHJ3).
T3 sequence (Q9UHJ3 whole entry): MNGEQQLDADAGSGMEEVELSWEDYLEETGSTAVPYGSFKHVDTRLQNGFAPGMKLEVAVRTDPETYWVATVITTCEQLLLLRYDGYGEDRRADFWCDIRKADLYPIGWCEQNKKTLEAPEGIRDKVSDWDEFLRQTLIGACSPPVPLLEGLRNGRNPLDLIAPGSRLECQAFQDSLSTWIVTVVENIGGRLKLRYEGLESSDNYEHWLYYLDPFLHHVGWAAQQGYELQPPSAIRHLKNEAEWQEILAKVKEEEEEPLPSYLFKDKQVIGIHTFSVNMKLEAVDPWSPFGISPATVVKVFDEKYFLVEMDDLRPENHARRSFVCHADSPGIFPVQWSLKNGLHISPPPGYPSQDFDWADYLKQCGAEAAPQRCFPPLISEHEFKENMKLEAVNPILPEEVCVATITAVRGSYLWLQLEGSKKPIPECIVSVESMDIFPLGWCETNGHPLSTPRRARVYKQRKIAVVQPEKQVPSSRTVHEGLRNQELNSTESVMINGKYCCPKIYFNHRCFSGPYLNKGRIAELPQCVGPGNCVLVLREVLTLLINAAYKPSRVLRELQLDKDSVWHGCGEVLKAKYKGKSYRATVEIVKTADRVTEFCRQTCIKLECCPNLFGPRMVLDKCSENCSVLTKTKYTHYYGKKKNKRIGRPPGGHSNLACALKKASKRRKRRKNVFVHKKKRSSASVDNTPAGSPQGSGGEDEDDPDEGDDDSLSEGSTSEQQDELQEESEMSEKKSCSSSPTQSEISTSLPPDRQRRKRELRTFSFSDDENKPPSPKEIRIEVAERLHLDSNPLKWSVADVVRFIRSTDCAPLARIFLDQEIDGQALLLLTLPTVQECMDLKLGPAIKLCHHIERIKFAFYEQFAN
Nature of the assay: Binding affinity to human SFMBT by chemiluminescent assay. An outline of the steps:
as §1

The target of assay [4] is MBT domain-containing protein 1 (Homo sapiens, UniProt Q05BQ5). The experiment in a line: Binding affinity to MBTD1 by chemiluminescent assay. In short, it runs like this:
as §1

In assay [5] the target is T4, Lethal(3)malignant brain tumor-like protein 4 (Homo sapiens, UniProt Q8NA19).
T4 sequence (Q8NA19 whole entry): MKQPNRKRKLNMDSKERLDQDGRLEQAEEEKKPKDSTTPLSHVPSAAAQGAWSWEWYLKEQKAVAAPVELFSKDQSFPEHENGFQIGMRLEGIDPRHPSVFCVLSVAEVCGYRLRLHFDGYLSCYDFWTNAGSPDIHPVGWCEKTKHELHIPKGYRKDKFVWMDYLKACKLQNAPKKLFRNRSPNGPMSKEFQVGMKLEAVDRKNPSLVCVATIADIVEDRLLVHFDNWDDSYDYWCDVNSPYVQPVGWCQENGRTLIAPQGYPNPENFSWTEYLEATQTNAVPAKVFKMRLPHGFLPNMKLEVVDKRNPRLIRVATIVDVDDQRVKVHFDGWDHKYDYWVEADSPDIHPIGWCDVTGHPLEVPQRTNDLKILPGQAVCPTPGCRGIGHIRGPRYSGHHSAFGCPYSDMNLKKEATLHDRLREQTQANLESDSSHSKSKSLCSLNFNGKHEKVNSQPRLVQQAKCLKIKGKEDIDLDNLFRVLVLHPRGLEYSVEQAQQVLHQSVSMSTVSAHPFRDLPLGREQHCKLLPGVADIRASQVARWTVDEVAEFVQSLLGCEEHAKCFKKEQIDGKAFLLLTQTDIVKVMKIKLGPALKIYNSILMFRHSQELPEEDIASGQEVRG
Nature of the assay: Binding affinity to L3MBTL4 by chemiluminescent assay. In short, it runs like this:
as §1

Assay [6] addresses PHD finger protein 13 (Homo sapiens, UniProt Q86YI8). Nature of the assay: Binding affinity to PHF13 by chemiluminescent assay. An outline of the steps:
as §1

Chain of PHD finger protein 13 (Q86YI8 whole entry): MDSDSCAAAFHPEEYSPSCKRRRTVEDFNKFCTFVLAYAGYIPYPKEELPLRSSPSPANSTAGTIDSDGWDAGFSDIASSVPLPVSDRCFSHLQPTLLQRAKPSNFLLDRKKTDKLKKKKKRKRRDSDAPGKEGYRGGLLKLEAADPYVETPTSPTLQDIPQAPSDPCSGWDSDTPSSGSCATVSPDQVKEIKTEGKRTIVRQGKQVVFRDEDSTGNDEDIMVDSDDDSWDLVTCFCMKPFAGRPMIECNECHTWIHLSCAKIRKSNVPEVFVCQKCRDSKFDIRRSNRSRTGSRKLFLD
Chain of MBT domain-containing protein 1 (Q05BQ5 whole entry, the tested form may be a part): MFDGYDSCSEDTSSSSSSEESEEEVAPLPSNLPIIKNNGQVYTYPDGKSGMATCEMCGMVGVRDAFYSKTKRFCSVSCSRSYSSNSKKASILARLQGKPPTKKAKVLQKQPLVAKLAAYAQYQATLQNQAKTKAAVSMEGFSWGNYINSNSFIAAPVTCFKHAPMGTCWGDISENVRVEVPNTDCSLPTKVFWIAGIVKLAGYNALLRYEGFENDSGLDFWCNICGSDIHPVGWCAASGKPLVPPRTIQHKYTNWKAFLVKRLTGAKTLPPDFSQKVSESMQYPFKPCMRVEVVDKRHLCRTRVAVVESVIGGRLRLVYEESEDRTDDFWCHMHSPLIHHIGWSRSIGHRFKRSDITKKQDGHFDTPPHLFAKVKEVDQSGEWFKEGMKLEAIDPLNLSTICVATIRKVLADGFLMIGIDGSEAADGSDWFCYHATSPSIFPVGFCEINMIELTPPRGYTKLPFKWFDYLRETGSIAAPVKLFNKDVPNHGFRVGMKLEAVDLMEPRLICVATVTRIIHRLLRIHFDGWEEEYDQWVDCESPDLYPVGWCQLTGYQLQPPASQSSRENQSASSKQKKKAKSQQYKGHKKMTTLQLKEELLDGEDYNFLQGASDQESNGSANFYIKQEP

For `O=C(c1cncc(Br)c1)N1CCC(N2CCCC2)CC1`, the IC50 entry in assay [1] was “Not Active”; in assay [2], 35 µM; in assay [3], “Not Active”; in assay [4], “Not Active”; in assay [5] (read-out: IC50), 69 µM; in assay [6], “Not Active”.
As for `O=C(NCCCCCN1CCCC1)c1cncc(Br)c1`, the IC50 entry in assay [1] was “Not Active”; in assay [2], 28 µM; in assay [3], “Not Active”; in assay [4], “Not Active”; in assay [5], “Not Active”; in assay [6] (read-out: IC50), 48 µM.
